In brackets after ≈: the same amount, converted by molar mass. Each block holds one molecule with its values, some of them ahead of it.
Columns and labels:
[1] = test system: stationary phase S. aureus Newman cells; assay: Stationary-phase persister cell killing; format: cell-based, Staphylococcus aureus; settings: 100× or 10× MIC
[2] = test system: S. aureus MRSA strain USA300; assay: Murine epicutaneous infection model; format: in vivo, BALB/c mice
S. aureus Newman [3] = assay: MIC, broth microdilution; format: cell-based; settings: Staphylococcus aureus
S. aureus Newman [4] = format: cell-based, Staphylococcus aureus; settings: 40 mM, fig. S4C
[5] = test system: S. aureus RN4220 overexpressing putative target genes; assay: MIC against strains overexpressing putative target proteins; format: cell-based, Staphylococcus aureus; settings: fig. S4A
[6] = test system: MRSA USA300 preformed biofilm; assay: Preformed biofilm eradication, crystal violet; format: cell-based, Staphylococcus aureus; settings: control
How it was run: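 Eradication of preformed USA300 biofilms by test compound was quantified by crystal violet staining after washing. Three independent experiments, triplicate runs per concentration.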

S. aureus Newman [7] = assay: Time-killing assay, exponential culture; format: cell-based, Staphylococcus aureus; settings: control experiment
How it was run: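 Newman grown in LB at 37°C with shaking to OD600 0.4–0.6, then diluted to 1 × 10⁶ CFU/ml in LB containing various concentrations of test compound, with vancomycin as comparator. Incubated at 37°C with shaking. Serial dilutions plated on LB agar at set time points for CFU/ml. Duplicate, three independent experiments.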

[8] = test system: S. aureus MRSA strain USA300; assay: MIC, broth microdilution; format: cell-based; settings: Staphylococcus aureus
How it was run: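 CLSI M07-A10 broth microdilution with twofold serial dilutions of test compound in MH broth. Inoculum was cells grown in MH broth at 37°C with shaking to OD600 0.4–0.6, diluted to ~1 × 10⁵ CFU/ml final. Run in duplicate, three independent experiments.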

S. aureus USA300 = assay: Transmission electron microscopy of cell structure; format: cell-based, Staphylococcus aureus; settings: 0.5× MIC, cell lysis within 4 hours

Structure (SMILES): O=C(O)c1cn(C2CC2)c2cc(N3CCNCC3)c(F)cc2c1=O [Cipro, ciprofloxacin]
tolerance of persisters [1]: high level of tolerance

Structure (SMILES): COc1cccc(OC)c1C(=O)N[C@@H]1C(=O)N2[C@@H]1SC(C)(C)[C@@H]2C(=O)O [Met, methicillin]
killing effect compared to the vehicle control ([2]; 3 mg kg^−1): no significant killing effect

Structure (SMILES): CC1(C)S[C@@H]2[C@H](NC(=O)Cc3ccccc3)C(=O)N2[C@H]1C(=O)O [Pen, penicillin G]
tolerance of persisters [1]: high level of tolerance
MIC (S. aureus Newman [3]): 0.125 µg/mL (≈ 0.374 µM)
effect of sole addition of lysine or UDP-GlcNAc on susceptibility (S. aureus Newman [4]): did not affect
effect of overexpression of each protein on sensitivity [5]: no effect

Structure (SMILES): CN[C@H](CC(C)C)C(=O)N[C@H]1C(=O)N[C@@H](CC(N)=O)C(=O)N[C@H]2C(=O)N[C@H]3C(=O)N[C@H](C(=O)N[C@H](C(=O)O)c4cc(O)cc(O)c4-c4cc3ccc4O)[C@H](O)c3ccc(c(Cl)c3)Oc3cc2cc(c3O[C@@H]2O[C@H](CO)[C@@H](O)[C@H](O)[C@H]2O[C@H]2C[C@](C)(N)[C@H](O)[C@H](C)O2)Oc2ccc(cc2Cl)[C@H]1O [Van, vancomycin]
antibiofilm ability [6]: no antibiofilm ability
killing speed compared with ChryA (S. aureus Newman [7]): much slower killing

MIC [8]: 4 µg/mL (≈ 29 µM)
Structure (SMILES): C[C@@H]1O[C@@H]1P(=O)(O)O [fosfomycin]
cell wall integrity (TEM) (S. aureus USA300): severely impaired

MIC [8]: 0.031 µg/mL (≈ 0.06 µM)
Structure (SMILES): CC(=O)O[C@H]1C[C@@]2(C)[C@@H](C[C@@H](O)[C@H]3[C@@]4(C)CC[C@@H](O)[C@@H](C)[C@@H]4CC[C@@]32C)/C1=C(\CCC=C(C)C)C(=O)O [fusidic acid]
effectiveness, ChryA versus fusidic acid ([2]; bacterial colonization of wounds on Day 16, fig. S3): less effectiveness compared to the low dose of ChryA
